rRNA inh HTS: inhibits bacterial ribosomal RNA function over humanized ribosomes. AID 720706. E. coli WT GFP vs humanized-ribosome RFP mutants, fluorescence, 24 h; stronger effect = lower value; DMSO median 0, no signal -100. hit rate 1.6% among 350,000. GFP signal change (wild-type ribosome), % (concentration not given with the values);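 active means significant combined selectivity score with lowered wild-type GFP, culture density cut under 30%, mutant RFP and density less affected; inactive means any of these conditions unmet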
Cneo AK release: Cryptococcus neoformans lysis via adenylate kinase release | hit rate 0.2% among 360,000 | C. neoformans lysis, adenylate kinase release luminescence, 4 h; normalised: neutral wells 0, clomiphene wells 100 | lysis activity, % at 15 µM;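 active means mean lysis activity across replicates of at least 80%, whatever share of replicates individually reach that level; inactive means mean lysis activity below 80%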
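Test system: log-phase Cryptococcus neoformans yeast cells; Quantity: yeast cell density of 5 × 10^6 cells/mL; Buffer or medium: YPD; Doses: single compound concentration per well; Timing: 4 h at 37 °C static, read 1 h later; Measured by: AK luminescence; Read-out basis: lysis from increased AK signal; Control set: Clomiphene as positive control.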
Vif imaging: inhibitors of HIV Vif | inhibition, % at 7.49 µM | HEK293T cells, Vif self-association by quenched fluorescence, imaging, 24 h | AID 602346 | hit rate 0.35% among 340,000; in the data active means inhibition above about 50%, passing the limit was not always enough
PGC1a acetyl inh: PGC1a acetylation modulation, inhibitor mode. inhibition, % at 15.6 µM. hit rate 0.17% among 350,000. U2OS PGC1a acetylation, AlphaScreen anti-acetyl-lysine; with virally co-expressed GCN5 acetyltransferase;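 active means every replicate shows inhibition of at least 40%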
PglD inh: inhibitors of Campylobacter jejuni PglD acetyltransferase; purified PglD enzyme, DTNB colorimetric CoA detection; AID 602405; hit rate 0.098% among 360,000; inhibition, % at 12.5 µM; in the data active means inhibition above about 16%, passing the limit was not always enough
FGF22 binding: shifts melting point of recombinant human FGF22. Q9HCT0. recombinant FGF22 thermal shift, SYPRO orange fluorescence; percent of sucrose octasulfate shift, DMSO zero. activity (Tm shift, normalised), % at 9.99 µM. hit rate 1.5% among 340,000. AID 651658;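 active means mean Tm shift, scaled 0 neutral to 100 positive control, at about 1.3% or above, every replicate too, limit read from the data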
Target sequence (Q9HCT0 whole entry, looked up): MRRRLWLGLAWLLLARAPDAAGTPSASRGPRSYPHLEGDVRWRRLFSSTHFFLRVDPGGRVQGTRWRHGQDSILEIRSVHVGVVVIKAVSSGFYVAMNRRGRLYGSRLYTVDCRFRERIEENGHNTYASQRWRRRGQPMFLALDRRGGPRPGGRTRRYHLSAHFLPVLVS
A number is an active result; n = inactive; x = not tested or not shown; + = active, no number. Sampled rows, rich in hits. Any-hit rate of the full collection: about 2.9%.

SMILES	rRNA inh HTS	Cneo AK release	Vif imaging	PGC1a acetyl inh	PglD inh	FGF22 binding
COc1cccc(/C=C(/C(=O)OCC(=O)NCC2CCCO2)c2ccccc2)c1 (configuration not stated)	n	x	n	x	x	43
N#Cc1cccc(-c2ccc(C3[C@@H]4CN(C(=O)C5CC5)C[C@H]3N4)cc2)c1 (some centres not stated)	n	x	x	n	x	x
Cc1c(Cl)c(C(F)(F)F)nn1CC(=O)NCc1ccco1	n	x	n	x	x	43
O=C(C1CCOCC1)N1CC2(C1)[C@@H](c1ccccc1)[C@@H](CO)N2CCC(F)(F)F	n	x	x	n	x	x
COc1ccc2c3c([nH]c2c1)[C@H](CO)N(S(C)(=O)=O)CC31CCN(Cc2ccccc2)CC1	n	x	x	n	x	n
Cc1ccc(S(=O)(=O)Nc2ccc3c(c2)C(=O)N([C@@H](C)CO)C[C@@H](C)[C@@H](CN(C)C(=O)c2ccccc2)OCCCC[C@H](C)O3)cc1	n	n	x	n	n	x
COc1ccc(CN(C(=O)c2nsc(Cl)c2Cl)C(C(=O)NC2CCCC2)c2ccc(OC)cc2)cc1 (configuration not stated)	n	x	n	x	x	43
O=C(C[C@@H]1CC[C@H]2[C@@H](COC[C@@H](O)CN2S(=O)(=O)c2cccc(F)c2)O1)Nc1ccc(-c2ccccc2)cc1	n	n	x	n	n	n
COCCNC(=O)CSc1nccn1Cc1ccc2c(c1)OCO2	n	x	n	n	x	43
CC(=O)Nc1cccc(/C(C)=N/Nc2nc3ccccc3s2)c1	n	x	n	x	x	43
COc1cc([C@@H]2c3cc4c(cc3[C@H](O)[C@H]3COC(=O)[C@H]23)OCO4)cc(OC)c1OC	n	n	+	n	n	n
Cc1ccc(Nc2nc3ccccc3s2)cc1	x	x	n	x	x	1.5
C[C@H]1CCCCO[C@H](CN(C)Cc2ccc3c(c2)OCO3)[C@@H](C)CN([C@@H](C)CO)C(=O)c2cc(NS(=O)(=O)c3ccc(Cl)cc3)ccc2O1	n	n	x	n	n	x
Cc1ccccc1S(=O)(=O)N1CCCCN2[C@H](CO)[C@@H](c3ccc(-c4ccccc4)cc3)[C@H]2C1	x	n	x	n	n	n
Cc1ccc(O)c(NC(=S)NC(=O)/C=C/c2ccco2)c1	n	n	n	n	n	43
CCCC(=O)Nc1ccc2c(c1)C(=O)N(C)[C@H]1CC[C@@H](CC(=O)NCc3ccccc3F)O[C@H]1CO2	n	n	x	n	n	n
COC(=O)/C(=C\c1cc(OC)c(OC)c(OC)c1)c1nc2ccccc2[nH]1	n	x	n	x	x	43
NNC(=O)c1csc(Cc2c(Cl)sc3ccc(Cl)cc23)n1	-31	n	n	n	n	n
O=C(CNc1ccc2ccccc2c1)N/N=C/C=C/c1cccc([N+](=O)[O-])c1	-15	x	n	x	x	n
Cc1noc(C)c1NC(=O)N(C)C[C@@H]1Oc2ccc(NC(=O)Nc3ccc4c(c3)OCO4)cc2C(=O)N([C@@H](C)CO)C[C@H]1C	n	n	x	n	n	n
CS(=O)(=O)N1CCN(CCN2C(=O)c3cccc4cccc(c34)C2=O)CC1	n	x	n	x	x	45
O=C1NC[C@H](CCCCN2C[C@H](Cc3ccccc3)N(CCc3ccc(O)cc3)C(=O)C2=O)N(CCc2ccccc2)C1=O	-18	x	x	x	x	n
CCn1c(COc2ccccc2)nnc1SCC(=O)Nc1cc(OC)ccc1OC	x	n	n	x	n	x
O=C1C2C3C=CC(C3)C2S(=O)(=O)C2C3C=CC(C3)C12 (configuration not stated)	n	n	x	n	n	43
COCCN(C(=O)CCC(=O)Nc1nccs1)C(C(=O)NC(C)(C)C)c1ccc(F)cc1 (configuration not stated)	n	n	n	n	n	n
O=C(NCCc1c[nH]c2ccccc12)/C(=C/c1cccnc1)NC(=O)c1ccccc1	n	x	n	n	x	n
Cc1nn(Cc2ccccc2Cl)c(C)c1C(=O)N1CCN(c2ccccc2)CC1	-27	n	n	n	n	x
O=C(C1CC1)N1CC2(C1)[C@@H](c1ccccc1)[C@@H](CO)N2CCC(F)(F)F	n	x	x	n	x	n
C=C(C)CN(CC)C(=O)CC1C(=O)NCCN1Cc1c(F)cccc1Cl (configuration not stated)	n	x	n	x	x	43.1

Screening data: PubChem, Broad Institute
